Results taken from ChEMBL document CHEMBL3044653, “Synthesis and herbicidal activity of 2-(substituted phenoxyacetoxy)alkyl-5,5-dimethyl-1,3,2-dioxaphosphinan-2-one” (J Agric Food Chem, 2012).

How the values were obtained:
[1] = system: Triticum aestivum; test: Toxicity in Triticum aestivum (wheat) plant assessed as inhibition at 150 g/hectare; assay type: organism-based; conditions: in vivo
Outline: (§1)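 For crop selectivity, conventional crop varieties were planted in 12 cm diameter plots and given a postemergence treatment at 150 g ai/ha. Injury was scored as percent inhibition, with 0–10% classed as safe to the crop.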

[2] = system: Brassica napus; test: Toxicity in Brassica napus (oilseed rape) assessed as inhibition at 150 g/hectare; assay type: functional; outline: as §1
[3] = system: Gossypium hirsutum; test: Toxicity in Gossypium hirsutum (cotton) plant assessed as inhibition at 150 g/hectare; assay type: organism-based; conditions: in vivo; outline: as §1
[4] = system: Glycine max; test: Toxicity in Glycine max (soybean) plant assessed as inhibition at 150 g/hectare; assay type: organism-based; conditions: in vivo; outline: as §1
[5] = system: Zea mays; test: Toxicity in Zea mays (maize) plant assessed as inhibition at 150 g/hectare; assay type: organism-based; conditions: in vivo; outline: as §1
[6] = system: Oryza sativa; test: Toxicity in Oryza sativa (rice) plant assessed as inhibition at 150 g/hectare; assay type: organism-based; conditions: in vivo; outline: as §1
[7] = system: Eclipta prostrata; test: Post-emergence herbicidal activity against Eclipta prostrata assessed as inhibition at 75 g/hectare treated at two-leaf stage by green house assay; assay type: functional
Outline: (§2)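 Greenhouse postemergence spray of diluted formulation solutions onto broadleaf weeds at the two-leaf stage. Primary screen at 150 g ai/ha, with selected compounds retested at 75 and 37.5 g ai/ha. Abutilon was tested at 150 g ai/ha only. Read-out is percent herbicidal damage relative to an untreated control.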

[8] = system: Eclipta prostrata; test: Post-emergence herbicidal activity against Eclipta prostrata assessed as inhibition at 37.5 g/hectare treated at two-leaf stage by green house assay; assay type: functional; outline: as §2
[9] = system: Amaranthus retroflexus; test: Post-emergence herbicidal activity against Amaranthus retroflexus assessed as inhibition at 37.5 g/hectare treated at two-leaf stage by green house assay; assay type: functional; outline: as §2
[10] = system: Amaranthus retroflexus; test: Post-emergence herbicidal activity against Amaranthus retroflexus assessed as inhibition at 75 g/hectare treated at two-leaf stage by green house assay; assay type: functional; outline: as §2
[11] = system: Brassica juncea; test: Post-emergence herbicidal activity against Brassica juncea assessed as inhibition at 75 g/hectare treated at two-leaf stage by green house assay; assay type: functional; outline: as §2
[12] = system: Brassica juncea; test: Post-emergence herbicidal activity against Brassica juncea assessed as inhibition at 37.5 g/hectare treated at two-leaf stage by green house assay; assay type: functional; outline: as §2
[13] = system: Digitaria sanguinalis; test: Post-emergence herbicidal activity against Digitaria sanguinalis (hairy crabgrass) assessed as inhibition at 75 g/hectare treated at one-leaf stage by green house assay; assay type: functional
Outline: (§3)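 Monocot weeds were sprayed postemergence in the greenhouse at the one-leaf stage with diluted formulation solutions. Primary dose was 150 g ai/ha, with follow-up doses of 75 and 37.5 g ai/ha for selected compounds. Activity is scored as percent herbicidal damage compared with an untreated control.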

[14] = system: Digitaria sanguinalis; test: Post-emergence herbicidal activity against Digitaria sanguinalis (hairy crabgrass) assessed as inhibition at 37.5 g/hectare treated at one-leaf stage by green house assay; assay type: functional; outline: as §3
[15] = system: Setaria viridis; test: Post-emergence herbicidal activity against Setaria viridis (green foxtail) assessed as inhibition at 75 g/hectare treated at one-leaf stage by green house assay; assay type: functional; outline: as §3
[16] = system: Setaria viridis; test: Post-emergence herbicidal activity against Setaria viridis (green foxtail) assessed as inhibition at 37.5 g/hectare treated at one-leaf stage by green house assay; assay type: functional; outline: as §3
[17] = system: Echinochloa crus-galli; test: Post-emergence herbicidal activity against Echinochloa crus-galli (barnyard grass) assessed as inhibition at 75 g/hectare treated at one-leaf stage by green house assay; assay type: functional; outline: as §3
[18] = system: Echinochloa crus-galli; test: Post-emergence herbicidal activity against Echinochloa crus-galli (barnyard grass) assessed as inhibition at 37.5 g/hectare treated at one-leaf stage by green house assay; assay type: functional; outline: as §3
[19] = system: Eclipta prostrata; test: Post-emergence herbicidal activity against Eclipta prostrata assessed as inhibition at 150 g/hectare treated at two-leaf stage by green house assay; assay type: functional; outline: as §2
[20] = system: Amaranthus retroflexus; test: Post-emergence herbicidal activity against Amaranthus retroflexus assessed as inhibition at 150 g/hectare treated at two-leaf stage by green house assay; assay type: functional; outline: as §2
[21] = system: Brassica juncea; test: Post-emergence herbicidal activity against Brassica juncea assessed as inhibition at 150 g/hectare treated at two-leaf stage by green house assay; assay type: functional; outline: as §2
[22] = system: Abutilon theophrasti; test: Post-emergence herbicidal activity against Abutilon theophrasti (velvetleaf) assessed as inhibition at 150 g/hectare treated at two-leaf stage by green house assay; assay type: functional; outline: as §2
[23] = system: Digitaria sanguinalis; test: Post-emergence herbicidal activity against Digitaria sanguinalis (hairy crabgrass) assessed as inhibition at 150 g/hectare treated at one-leaf stage by green house assay; assay type: functional; outline: as §3
[24] = system: Echinochloa crus-galli; test: Post-emergence herbicidal activity against Echinochloa crus-galli (barnyard grass) assessed as inhibition at 150 g/hectare treated at one-leaf stage by green house assay; assay type: functional; outline: as §3
[25] = system: Setaria viridis; test: Post-emergence herbicidal activity against Setaria viridis (green foxtail) assessed as inhibition at 150 g/hectare treated at one-leaf stage by green house assay; assay type: functional; outline: as §3

SMILES | inhibition at 150 g/ha [19] [%] | inhibition at 150 g/ha [20] [%] | inhibition at 150 g/ha [21] [%] | inhibition at 150 g/ha [22] [%] | inhibition at 150 g/ha [23] [%] | inhibition at 150 g/ha [24] [%] | inhibition at 150 g/ha [25] [%] | also measured
CC1(C)COP(=O)(C(OC(=O)COc2ccc(Cl)cc2Cl)c2ccccc2)OC1 (stereo not drawn) | 80 | 90 | 100 | 98 | 0 | 0 | 0 | inhibition (INH) [1]: 10%; inhibition at 150 g/ha [2]: 40%; inhibition (INH) [3]: 40%; inhibition (INH) [4]: 30%; inhibition (INH) [5]: 0%; inhibition (INH) [6]: 10%; inhibition at 75 g/ha [7]: 55%; inhibition at 37.5 g/ha [8]: 50%; inhibition at 37.5 g/ha [9]: 50%; inhibition at 75 g/ha [10]: 80%; inhibition at 75 g/ha [11]: 95%; inhibition at 37.5 g/ha [12]: 90%; inhibition at 75 g/ha [13]: 0%; inhibition at 37.5 g/ha [14]: 0%; inhibition at 75 g/ha [15]: 0%; inhibition at 37.5 g/ha [16]: 0%; inhibition at 75 g/ha [17]: 0%; inhibition at 37.5 g/ha [18]: 0%
Cc1cc(OCC(=O)OC(C)P2(=O)OCC(C)(C)CO2)ccc1Cl (stereo not drawn) | 60 | 60 | 70 | 70 | 0 | 0 | 0 | 
Cc1cc(OCC(=O)OC(c2ccccc2)P2(=O)OCC(C)(C)CO2)ccc1Cl (stereo not drawn) | 60 | 65 | 65 | 65 | 0 | 0 | 0 | 
Cc1cc(OCC(=O)OC(c2ccco2)P2(=O)OCC(C)(C)CO2)ccc1Cl (stereo not drawn) | 55 | 60 | 65 | 70 | 0 | 0 | 0 | 
CC1(C)COP(=O)(C(OC(=O)COc2ccc(Cl)cc2)c2ccco2)OC1 (stereo not drawn) | 50 | 55 | 70 | 70 | 0 | 0 | 0 | 
CC(OC(=O)COc1ccc(Cl)cc1)P1(=O)OCC(C)(C)CO1 (stereo not drawn) | 60 | 70 | 75 | 70 | 0 | 10 | 0 | 
CC1(C)COP(=O)(C(OC(=O)COc2ccc(Cl)cc2Cl)c2ccc(Cl)cc2)OC1 (stereo not drawn) | 70 | 80 | 98 | 90 | 0 | 0 | 0 | inhibition (INH) [1]: 0%; inhibition at 150 g/ha [2]: 40%; inhibition (INH) [3]: 20%; inhibition (INH) [4]: 20%; inhibition (INH) [5]: 0%; inhibition (INH) [6]: 10%; inhibition at 75 g/ha [7]: 0%; inhibition at 37.5 g/ha [8]: 0%; inhibition at 37.5 g/ha [9]: 30%; inhibition at 75 g/ha [10]: 50%; inhibition at 75 g/ha [11]: 90%; inhibition at 37.5 g/ha [12]: 80%; inhibition at 75 g/ha [13]: 0%; inhibition at 37.5 g/ha [14]: 0%; inhibition at 75 g/ha [15]: 0%; inhibition at 37.5 g/ha [16]: 0%; inhibition at 75 g/ha [17]: 0%; inhibition at 37.5 g/ha [18]: 0%
COP(=O)(OC)C(C)OC(=O)COc1ccc(Cl)cc1C (stereo not drawn) | 30 | 10 | 20 | 82 | 0 | 0 | 0 | 
Cc1cc(Cl)ccc1OCC(=O)OC(c1ccccc1)P1(=O)OCC(C)(C)CO1 (stereo not drawn) | 75 | 100 | 90 | 100 | 0 | 40 | 0 | 
CC1(C)COP(=O)(C(OC(=O)COc2ccccc2Cl)c2ccccc2)OC1 (stereo not drawn) | 65 | 75 | 75 | 70 | 0 | 0 | 0 | 
CC1(C)COP(=O)(C(OC(=O)COc2ccc(Cl)cc2)c2ccccc2)OC1 (stereo not drawn) | 50 | 60 | 70 | 65 | 0 | 0 | 0 | 
CC1(C)COP(=O)(C(OC(=O)COc2ccc(Cl)cc2Cl)c2ccc(Cl)cc2Cl)OC1 (stereo not drawn) | 70 | 80 | 100 | 95 | 0 | 0 | 0 | inhibition (INH) [1]: 0%; inhibition at 150 g/ha [2]: 40%; inhibition (INH) [3]: 20%; inhibition (INH) [4]: 30%; inhibition (INH) [5]: 10%; inhibition (INH) [6]: 10%; inhibition at 75 g/ha [7]: 34%; inhibition at 37.5 g/ha [8]: 30%; inhibition at 37.5 g/ha [9]: 20%; inhibition at 75 g/ha [10]: 20%; inhibition at 75 g/ha [11]: 55%; inhibition at 37.5 g/ha [12]: 50%; inhibition at 75 g/ha [13]: 0%; inhibition at 37.5 g/ha [14]: 0%; inhibition at 75 g/ha [15]: 0%; inhibition at 37.5 g/ha [16]: 0%; inhibition at 75 g/ha [17]: 0%; inhibition at 37.5 g/ha [18]: 0%
CCCCC(OC(=O)COc1ccc(Cl)cc1Cl)P1(=O)OCC(C)(C)CO1 (stereo not drawn) | 75 | 85 | 100 | 90 | 0 | 0 | 0 | inhibition (INH) [1]: 10%; inhibition at 150 g/ha [2]: 40%; inhibition (INH) [3]: 20%; inhibition (INH) [4]: 30%; inhibition (INH) [5]: 0%; inhibition (INH) [6]: 30%; inhibition at 75 g/ha [7]: 40%; inhibition at 37.5 g/ha [8]: 30%; inhibition at 37.5 g/ha [9]: 50%; inhibition at 75 g/ha [10]: 70%; inhibition at 75 g/ha [11]: 100%; inhibition at 37.5 g/ha [12]: 90%; inhibition at 75 g/ha [13]: 0%; inhibition at 37.5 g/ha [14]: 0%; inhibition at 75 g/ha [15]: 0%; inhibition at 37.5 g/ha [16]: 0%; inhibition at 75 g/ha [17]: 0%; inhibition at 37.5 g/ha [18]: 0%
Cc1cc(Cl)ccc1OCC(=O)OC(c1ccco1)P1(=O)OCC(C)(C)CO1 (stereo not drawn) | 70 | 100 | 90 | 100 | 0 | 60 | 0 | 
COP(=O)(OC)C(C)OC(=O)COc1ccc(Cl)cc1Cl (stereo not drawn) [CLACYFOS] | 90 | 96 | 85 | 100 | 0 | 0 | 0 | inhibition at 75 g/ha [7]: 80%; inhibition at 37.5 g/ha [8]: 60%; inhibition at 37.5 g/ha [9]: 70%; inhibition at 75 g/ha [10]: 95%; inhibition at 75 g/ha [11]: 95%; inhibition at 37.5 g/ha [12]: 90%; inhibition at 75 g/ha [13]: 0%; inhibition at 37.5 g/ha [14]: 0%; inhibition at 75 g/ha [15]: 0%; inhibition at 37.5 g/ha [16]: 0%; inhibition at 75 g/ha [17]: 0%; inhibition at 37.5 g/ha [18]: 0%
CC(OC(=O)COc1ccccc1Cl)P1(=O)OCC(C)(C)CO1 (stereo not drawn) | 75 | 90 | 90 | 70 | 0 | 20 | 0 | 
CC1(C)COP(=O)(C(OC(=O)COc2ccccc2Cl)c2ccco2)OC1 (stereo not drawn) | 70 | 85 | 90 | 70 | 0 | 0 | 0 | 
